The source of these data is ChEMBL document CHEMBL5247577, “Improved Selective Class I HDAC and Novel Selective HDAC3 Inhibitors: Beyond Hydroxamic Acids and Benzamides” (ACS Med Chem Lett, 2019).

Calls of active or inactive are those of the source. The calls are words filed in the database; no cut-off is given here.

The target in data set [1] is Histone deacetylase. Nature of the data set: Inhibition of HDAC in human HeLa cells using FLUOR DE LYS-SIRT1 as fluorogenic substrate incubated for 4 hrs by spectrophotometer based analysis. In kind it is cell-based.
The target of data set [2] is Histone deacetylase 5 (Homo sapiens) (UniProt Q9UQL6). As to the kind of experiment: Inhibition of human HDAC5 at 5 uM.
Sequence of Histone deacetylase 5 (Homo sapiens) (Q9UQL6 whole entry): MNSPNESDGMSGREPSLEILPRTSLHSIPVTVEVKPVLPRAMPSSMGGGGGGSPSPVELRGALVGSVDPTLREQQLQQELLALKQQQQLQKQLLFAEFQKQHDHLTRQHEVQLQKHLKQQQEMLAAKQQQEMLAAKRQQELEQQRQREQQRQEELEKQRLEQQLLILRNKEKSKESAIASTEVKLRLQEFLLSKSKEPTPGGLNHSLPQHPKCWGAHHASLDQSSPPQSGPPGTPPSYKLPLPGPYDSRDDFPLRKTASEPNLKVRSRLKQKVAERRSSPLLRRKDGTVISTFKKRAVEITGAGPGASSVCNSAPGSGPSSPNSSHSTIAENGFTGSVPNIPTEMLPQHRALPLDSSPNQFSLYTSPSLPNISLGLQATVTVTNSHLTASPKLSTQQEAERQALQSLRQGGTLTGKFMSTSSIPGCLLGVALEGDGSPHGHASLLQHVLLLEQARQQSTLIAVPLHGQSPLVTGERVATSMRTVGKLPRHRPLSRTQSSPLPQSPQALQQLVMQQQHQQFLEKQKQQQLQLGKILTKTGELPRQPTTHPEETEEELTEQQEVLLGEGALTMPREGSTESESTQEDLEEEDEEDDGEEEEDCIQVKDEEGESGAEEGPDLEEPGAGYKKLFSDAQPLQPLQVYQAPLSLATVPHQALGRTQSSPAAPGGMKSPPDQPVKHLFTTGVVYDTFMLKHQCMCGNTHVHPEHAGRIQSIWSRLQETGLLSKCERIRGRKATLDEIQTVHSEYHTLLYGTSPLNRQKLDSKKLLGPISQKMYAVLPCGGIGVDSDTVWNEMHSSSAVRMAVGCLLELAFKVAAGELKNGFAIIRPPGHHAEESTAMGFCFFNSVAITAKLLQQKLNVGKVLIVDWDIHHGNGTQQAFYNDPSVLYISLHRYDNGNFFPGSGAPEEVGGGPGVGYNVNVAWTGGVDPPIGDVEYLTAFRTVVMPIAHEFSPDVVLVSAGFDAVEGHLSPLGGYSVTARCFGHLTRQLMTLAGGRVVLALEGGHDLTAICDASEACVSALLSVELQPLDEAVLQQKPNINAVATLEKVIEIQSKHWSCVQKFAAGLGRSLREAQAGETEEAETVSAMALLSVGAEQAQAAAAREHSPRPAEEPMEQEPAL
Data set [3] has as its target T1, Protein deacetylase HDAC6 (Homo sapiens, UniProt Q9UBN7).
T1 sequence (Q9UBN7 whole entry): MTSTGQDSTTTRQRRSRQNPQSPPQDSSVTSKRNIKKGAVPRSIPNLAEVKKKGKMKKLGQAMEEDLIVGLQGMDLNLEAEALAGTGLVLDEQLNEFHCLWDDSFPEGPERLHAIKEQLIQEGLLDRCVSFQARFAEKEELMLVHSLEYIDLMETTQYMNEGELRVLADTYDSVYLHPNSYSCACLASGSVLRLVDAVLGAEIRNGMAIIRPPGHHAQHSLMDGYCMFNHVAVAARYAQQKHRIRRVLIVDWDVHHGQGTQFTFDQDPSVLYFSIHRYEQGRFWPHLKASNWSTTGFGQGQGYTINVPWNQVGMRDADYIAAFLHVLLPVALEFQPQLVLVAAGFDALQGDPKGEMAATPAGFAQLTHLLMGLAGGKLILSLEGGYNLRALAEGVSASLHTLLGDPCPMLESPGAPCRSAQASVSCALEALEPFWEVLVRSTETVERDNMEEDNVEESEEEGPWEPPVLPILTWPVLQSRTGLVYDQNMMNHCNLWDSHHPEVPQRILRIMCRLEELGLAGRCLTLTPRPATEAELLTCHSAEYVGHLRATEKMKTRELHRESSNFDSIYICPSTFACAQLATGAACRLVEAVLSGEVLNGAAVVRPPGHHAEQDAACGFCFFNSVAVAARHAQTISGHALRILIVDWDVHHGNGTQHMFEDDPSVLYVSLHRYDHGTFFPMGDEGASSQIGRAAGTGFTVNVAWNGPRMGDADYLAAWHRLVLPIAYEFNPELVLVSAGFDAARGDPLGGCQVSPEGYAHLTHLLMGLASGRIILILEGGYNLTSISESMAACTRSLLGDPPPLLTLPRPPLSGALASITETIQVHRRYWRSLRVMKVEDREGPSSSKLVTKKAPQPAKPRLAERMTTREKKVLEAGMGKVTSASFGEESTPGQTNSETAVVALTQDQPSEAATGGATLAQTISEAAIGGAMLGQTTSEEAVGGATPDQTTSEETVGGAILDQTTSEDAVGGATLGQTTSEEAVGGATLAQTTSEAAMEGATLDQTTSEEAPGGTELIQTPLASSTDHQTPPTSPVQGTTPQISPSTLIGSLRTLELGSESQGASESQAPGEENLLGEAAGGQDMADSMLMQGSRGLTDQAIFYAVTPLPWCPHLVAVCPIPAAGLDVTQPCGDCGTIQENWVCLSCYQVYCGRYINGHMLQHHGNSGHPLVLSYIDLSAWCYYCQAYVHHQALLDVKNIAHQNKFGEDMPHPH
Nature of the data set: Inhibition of human HDAC6.

The target in data set [4] is Cytochrome P450 2C9 (Homo sapiens, UniProt P11712). As to the kind of experiment: Inhibition of CYP2C9 (unknown origin). In kind it is ADME.
Sequence of Cytochrome P450 2C9 (P11712 whole entry): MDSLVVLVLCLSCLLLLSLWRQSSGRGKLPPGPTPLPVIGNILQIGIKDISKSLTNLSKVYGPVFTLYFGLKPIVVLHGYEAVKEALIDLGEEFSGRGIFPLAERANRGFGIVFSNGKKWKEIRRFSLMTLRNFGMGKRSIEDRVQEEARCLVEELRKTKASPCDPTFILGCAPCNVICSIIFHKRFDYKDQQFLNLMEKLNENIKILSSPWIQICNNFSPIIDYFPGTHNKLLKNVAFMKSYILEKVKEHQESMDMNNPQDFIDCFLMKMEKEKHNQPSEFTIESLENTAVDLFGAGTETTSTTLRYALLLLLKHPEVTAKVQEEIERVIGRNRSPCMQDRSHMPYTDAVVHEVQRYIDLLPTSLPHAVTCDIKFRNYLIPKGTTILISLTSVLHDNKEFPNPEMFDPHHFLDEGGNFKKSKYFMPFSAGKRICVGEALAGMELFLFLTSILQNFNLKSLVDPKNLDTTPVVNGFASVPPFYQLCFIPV
Data set [5] in a line: Genotoxicity in Escherichia coli by Ames test. In kind it is toxicity. The procedure, abridged: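 Bacterial reverse mutation assay in two strains, Salmonella typhimurium and Escherichia coli, scoring reverse mutations.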
On the technique in general: The Ames test detects mutagens through reverse mutation in bacteria.

Data set [6] addresses Sodium channel protein type 5 subunit alpha (Homo sapiens, UniProt Q14524). As to the kind of experiment: Inhibition of Nav1.5 (unknown origin).
The nature of data set [7]: Unbound fraction in human plasma. In kind it is ADME, cell-free.
Data set [8] is described as follows: Clearance in Gottigen pig plasma by LC/MS/MS analysis. The data set is classed as ADME, Sus scrofa. Put shortly:
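Compound dosed as the tartrate salt. Oral doses were 20 mg/kg in mouse, 10 mg/kg in rat and 5 mg/kg in minipig.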

Sequence of Sodium channel protein type 5 subunit alpha (Q14524 whole entry): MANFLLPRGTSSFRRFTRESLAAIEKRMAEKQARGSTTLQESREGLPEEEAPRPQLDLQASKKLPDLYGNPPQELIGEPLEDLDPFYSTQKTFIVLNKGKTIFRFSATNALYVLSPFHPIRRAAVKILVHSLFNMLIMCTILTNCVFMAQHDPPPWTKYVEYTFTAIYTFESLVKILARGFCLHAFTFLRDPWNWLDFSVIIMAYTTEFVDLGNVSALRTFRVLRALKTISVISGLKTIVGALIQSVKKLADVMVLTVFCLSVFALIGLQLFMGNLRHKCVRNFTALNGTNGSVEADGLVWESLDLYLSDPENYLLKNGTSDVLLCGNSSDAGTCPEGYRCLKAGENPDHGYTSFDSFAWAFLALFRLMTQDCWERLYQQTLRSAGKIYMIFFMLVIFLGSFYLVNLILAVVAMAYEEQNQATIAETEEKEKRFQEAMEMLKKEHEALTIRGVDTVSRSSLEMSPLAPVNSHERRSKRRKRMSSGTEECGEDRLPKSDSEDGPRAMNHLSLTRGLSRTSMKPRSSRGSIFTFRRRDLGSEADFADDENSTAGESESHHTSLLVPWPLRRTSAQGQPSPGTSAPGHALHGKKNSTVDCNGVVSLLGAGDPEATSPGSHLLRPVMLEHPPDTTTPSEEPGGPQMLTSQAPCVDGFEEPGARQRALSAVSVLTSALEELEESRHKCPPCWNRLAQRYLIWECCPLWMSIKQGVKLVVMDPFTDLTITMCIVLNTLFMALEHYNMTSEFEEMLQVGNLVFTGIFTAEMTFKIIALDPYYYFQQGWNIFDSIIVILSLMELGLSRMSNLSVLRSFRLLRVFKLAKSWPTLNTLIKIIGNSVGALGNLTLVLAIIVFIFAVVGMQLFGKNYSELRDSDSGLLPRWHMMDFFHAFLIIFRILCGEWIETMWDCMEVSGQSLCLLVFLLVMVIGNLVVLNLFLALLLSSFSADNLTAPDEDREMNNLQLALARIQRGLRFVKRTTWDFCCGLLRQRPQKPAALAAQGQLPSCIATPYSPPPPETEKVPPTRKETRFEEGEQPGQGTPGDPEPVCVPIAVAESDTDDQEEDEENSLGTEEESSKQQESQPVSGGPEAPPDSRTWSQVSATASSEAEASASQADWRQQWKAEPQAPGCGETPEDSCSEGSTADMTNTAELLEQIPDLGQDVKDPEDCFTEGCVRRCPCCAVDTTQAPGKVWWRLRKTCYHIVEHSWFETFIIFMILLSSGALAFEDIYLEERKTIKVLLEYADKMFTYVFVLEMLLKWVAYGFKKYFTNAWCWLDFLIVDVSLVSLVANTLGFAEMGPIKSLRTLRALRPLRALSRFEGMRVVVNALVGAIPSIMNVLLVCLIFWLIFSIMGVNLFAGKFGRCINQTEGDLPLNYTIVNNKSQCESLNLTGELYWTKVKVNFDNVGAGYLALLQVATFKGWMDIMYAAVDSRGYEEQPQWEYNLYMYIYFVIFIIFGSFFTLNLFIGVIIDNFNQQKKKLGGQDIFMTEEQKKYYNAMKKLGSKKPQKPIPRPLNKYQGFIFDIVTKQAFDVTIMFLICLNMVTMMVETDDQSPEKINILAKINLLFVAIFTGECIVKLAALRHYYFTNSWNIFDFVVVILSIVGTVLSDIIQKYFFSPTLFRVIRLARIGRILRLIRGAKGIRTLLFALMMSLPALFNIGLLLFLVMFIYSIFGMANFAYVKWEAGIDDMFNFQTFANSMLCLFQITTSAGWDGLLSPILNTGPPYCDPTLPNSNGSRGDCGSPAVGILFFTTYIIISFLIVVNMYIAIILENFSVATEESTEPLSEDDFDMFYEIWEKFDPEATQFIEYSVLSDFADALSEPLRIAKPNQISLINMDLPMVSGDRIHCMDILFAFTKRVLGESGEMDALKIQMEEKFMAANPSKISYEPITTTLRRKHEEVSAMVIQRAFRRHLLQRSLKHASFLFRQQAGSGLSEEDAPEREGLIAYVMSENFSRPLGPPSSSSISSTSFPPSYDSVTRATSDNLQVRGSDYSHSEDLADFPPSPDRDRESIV

For `CCC(=O)CCCCC[C@H](NC(=O)C1CN(C)C1)c1ncc(-c2cc3ccccc3nc2OC)o1`, in data set [1], the EC50 (as a rule, the concentration at which the effect is half-maximal) stood at 0.05 µM. The inhibition entry in data set [2] was “inactive”. The 50% inhibitory concentration (IC50) (as a rule, the midpoint of a concentration-inhibition curve) in data set [3] is 0.177 µM; in data set [4], greater than 20 µM; in data set [6], greater than 16 µM. The Activity result in data set [5] was “Non-Toxic”. The unbound share (fraction unbound) (in general, the share of the substance not bound to proteins or other matrix) in data set [7] is 0.018. Besides, the clearance (commonly the volume of plasma or blood freed of the substance per unit of time) in data set [8] is 1.2 L/h/kg.
